Data published in the RNAGym collection of RNA variant scans (doi:10.1126/science.aae0568).
Fewer inactive variants are shown than the library holds.

B1: tRNA (parent)
chain: GUUCCGUUGGCGUAAUGGUAACGCGUCUCCCUCCUAAGGAGAAGACUGCGGGUUCGAGUCCCGUACGGAACG

Variants of: B1
Assay: yeast fitness relative to wild type (ratio to wild type); higher = fitter; tRNA-Arg(CCU), competitive growth, 37 C, YPD
Outline: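 A pool of Saccharomyces cerevisiae strains, each with a tRNA-Arg(CCU) gene variant at the native genomic locus, was competed in YPD at 37°C for 24 hours across six parallel replicates. The variants had been chemically synthesised at a 3% per-site mutation rate over 69 sites, and gene amplicons before and after competition were read by 100-nucleotide paired-end sequencing. Darwinian fitness relative to wild type rested on changes in genotype frequencies. Genotypes required ≥ 100 starting reads, and estimates < 0.5 were set to 0.5.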

| Variant | yeast fitness |
| --- | --- |
| GUUCCGUUGGCGUAAUGGUAACGCGUUACCCUCCUAGGGAGAAGACUGUGGGUUCGCCUCCCGUACGGAACG [C27U U28A A37G C49U A57C G58C] | 0.683 |
| GUUCCGUUGGCGUAAUGGUAACGCGUUACCCACUUCAGGAGAAGACCGCGGGUUAGAGUCCCGUACGGAACG [C27U U28A U32A C34U A36C U47C C55A] | ≤ 0.5 |
| GUUCCGUUGGCGUAAUGGUAACGCGUUCCCCUCCUAAGGAGAAGACUGUGGGUACGCGCCCCGUACGGAACG [C27U U28C C49U U54A A57C U59C] | 0.706 |
| GUUCCGUUGGCGUAAUGGUAACGCGUUGCCCUCCUAAGGCGAAGACUGCGAGUUCGAGUCCCGUACGGAACG [C27U U28G A40C G51A] | 0.543 |
| GUUCCGUUGGCGUAAUGGUAACGCGUUGCCAUCCUAAGGAGAAGACUGCGGGUUCGACUCCCGUACGGAACG [C27U U28G C31A G58C] | ≤ 0.5 |
| GUUCCGUUGGCGUAAUGGUAACGCGUUUCCCACCUAAGGAGAAGACUGCGGGUUCGAGUCCCGUACGGAACG [C27U U32A] | 0.993 |
| GUUCCGUUGGCGUAAUGGUAACGCGUUUCCCCCCUAAGGAGAAGAGUGCGGGUUCGAGUCCCGUACGGAACG [C27U U32C C46G] | 0.765 |
| GUUCCGUUGGCGUAAUGGUAACGCGUUUCCCCCCUAAGGAGAAGACUGCGGGUUAGAGUCCCGUACGGAACG [C27U U32C C55A] | ≤ 0.5 |
| GUUCCGUUGGCGUAAUGGUAACGCGUUUCCCUCCCAAGGAGAAGACUGCGGGUUCGAGUCCCGUACGGAACG [C27U U35C] | 0.754 |
| GUUCCGUUGGCGUAAUGGUAACGCGUUUCCCUCCGAAGGCGAAGACUGCGGGUUCGCGUCCCGUACUGAACG [C27U U35G A40C A57C G67U] | 0.612 |
| GUUCCGUUGGCGUAAUGGUAACGCGUUUCCCUCCUAAGGAGAAGACAGCGGGUUCGAGUCCCGUACGCAACG [C27U U47A G68C] | ≤ 0.5 |
| GUUCCGUUGGCGUAAUGGUAACGCGUUUCCCUCCUAAGGAGAAGACCGCGGGUUCGAGUCCCGUACGAAACG [C27U U47C G68A] | 0.672 |
| GUUCCGUUGGCGUAAUGGUAACGCGUUUCCCUCCUAAGGAGAAGACUGCGGGCUCGAGUCCCAUACGGAACG [C27U U53C G63A] | ≤ 0.5 |
| GUUCCGUUGGCGUAAUGGUAACGCGUUUCCCUCCUAAGGAGAAGACUGCGGGUGCGAGUCCCGUCCGGAACG [C27U U54G A65C] | ≤ 0.5 |
| GUUCCGUUGGCGUAAUGGUAACGCGUCACCCUCCUUAGGAGAAGACUGCGGGUUCGAGUCACGUACGGUACG [U28A A36U C61A A69U] | ≤ 0.5 |
| GUUCCGUUGGCGUAAUGGUAACGCGUCACCCUCCUAGGGAGAAGACUGCGCGUUCGCGUCCCGUACGGAACG [U28A A37G G51C A57C] | ≤ 0.5 |
| GUUCCGUUGGCGUAAUGGUAACGCGUCACCCUCCUAAGGUGAAGACUGCGGGUUCGAGUCACGUACGAAACG [U28A A40U C61A G68A] | ≤ 0.5 |
| GUUCCGUUGGCGUAAUGGUAACGCGUCACCCUCCUAAGGAGCAGACUGCGGGUUCGAGUCCCGUACGGAACG [U28A A42C] | 0.797 |
| GUUCCGUUGGCGUAAUGGUAACGCGUCACCCUCCUAAGGAGUAGACUGCGGGUUCGAGUCCCGUACGGAACG [U28A A42U] | 0.812 |

| Variant | yeast fitness |
| --- | --- |
| GUUCCGUUGGCGUAAUGGUAACGCGUCACCCUCCUAAGGAGAAGGCUGCGGGUUCGAGUCCCGUACGGCACG [U28A A45G A69C] | ≤ 0.5 |
| GUUCCGUUGGCGUAAUGGUAACGCGUCACCCUCCUAAGGAGAAGACUGCGGGUUCGAGUCCCGUACGGUACG [U28A A69U] | 0.749 |
| GUUCCGUUGGCGUAAUGGUAACGCGUCACGCUCCUCAGGAGAAGACUGCGGGUUCGAGUCCCGUACGGAACG [U28A C30G A36C] | ≤ 0.5 |
| GUUCCGUUGGCGUAAUGGUAACGCGUCACGCUCCUAAGGAGAAGACUGCGGGUUCGAGCCCCGUACGGAACG [U28A C30G U59C] | ≤ 0.5 |
| GUUCCGUUGGCGUAAUGGUAACGCGUCACUCUCCUAAGGAGAAGACUGCGGGUUCGAGUCCCGUACGGAACG [U28A C30U] | 0.667 |
| GUUCCGUUGGCGUAAUGGUAACGCGUCACUCUCCUACGGACAAGACUGCGGGUUCGAGUCCCGUACGGAACG [U28A C30U A37C G41C] | 0.542 |
| GUUCCGUUGGCGUAAUGGUAACGCGUCACUCUCCUAAGGAGAAGACUGCGGGUUCGGGUCCCGUACGGAACG [U28A C30U A57G] | 0.651 |
| GUUCCGUUGGCGUAAUGGUAACGCGUCACCAUCCUAAGGAGAAAACUGCGGGUUCGAGUCCCGUACGGAACG [U28A C31A G44A] | 0.568 |
| GUUCCGUUGGCGUAAUGGUAACGCGUCACCGUCCUAAGGAGAAGACUACGCGUUGGAGUCCCGUACGGAACG [U28A C31G G48A G51C C55G] | 0.523 |
| GUUCCGUUGGCGUAAUGGUAACGCGUCACCUUCCUAAGGAGAAGACUGCGGGUUCGAGUCCCGUACGGAACG [U28A C31U] | 0.7 |
| GUUCCGUUGGCGUAAUGGUAACGCGUCACCUACCUAAGGAGAAGACUGCGGAUUCGUGUUCCGUGCGAAACG [U28A C31U U32A G52A A57U C60U A65G G68A] | ≤ 0.5 |
| GUUCCGUUGGCGUAAUGGUAACGCGUCACCCUGCUUAGGGGAAGACUGCGGGUUCGAGUCCCGUACGGAGCG [U28A C33G A36U A40G A70G] | ≤ 0.5 |
| GUUCCGUUGGCGUAAUGGUAACGCGUCACCCUGCUAAGGAGAAGACUGGUGGUUCGAGUCCCGUACGGAACG [U28A C33G C49G G50U] | ≤ 0.5 |
| GUUCCGUUGGCGUAAUGGUAACGCGUCACCCUCUUAUGGAGAAGUCUGCGGGUUCGGGUCUCGUACGGAACG [U28A C34U A37U A45U A57G C61U] | ≤ 0.5 |
| GUUCCGUUGGCGUAAUGGUAACGCGUCACCCUCUUAAGGUGAAGUCUGCGGGUUCGAGUACCGUACGGAACG [U28A C34U A40U A45U C60A] | 0.706 |
| GUUCCGUUGGCGUAAUGGUAACGCGUCACCCUCUUAAGGACAAGACUGCGAGAUCGAGCCCCGUACGGAUCG [U28A C34U G41C G51A U53A U59C A70U] | ≤ 0.5 |
| GUUCCGUUGGCGUAAUGGUAACGCGUCACCCUCCUAAGGAGAAGACUGCGGGUUGGAGUCCUGUACGGAACG [U28A C55G C62U] | ≤ 0.5 |
| GUUCCGUUGGCGUAAUGGUAACGCGUCACCCUCCUAAGGAGAAGACUGCGGGUUCGAGUCCCGUAAGGAACG [U28A C66A] | 0.575 |
